By IC50 is commonly meant the concentration needed to halve the response being measured. By ED50 is commonly meant the midpoint of the dose-response relation. Higher therefore signals weaker potency.

The source made the active and inactive calls. No cut-off for these calls is given here.

The subject of assay [1] is IMR-32. The experiment in a line: Evaluated in vitro for the inhibition of Adenosine (ADO) phosphorylation in intact cells. It is filed as functional, cell-based. As to conditions: Homo sapiens. In a few lines:
(§1)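 IMR-32 human neuroblastoma cells were preincubated 10 min with compound (10^-11 to 10^-4 M), then given [U-14C]ADO (added as a 2 μM solution) for 20 min. Buffer was aspirated and cells were snap-frozen in liquid nitrogen, then thawed 20 min at room temperature. Supernatant was spotted on DE-81 disks, washed and counted by scintillation.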

The next assay concerns the target Adenosine kinase (Rattus norvegicus, UniProt Q64640). The experiment in a line: Evaluated in vitro for inhibitory activity against Adenosine kinase (AK). In a few lines: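 Rat brain cytosol was the adenosine kinase source. The mix held 64 mM Tris-HCl pH 7.5, 0.2 mM MgCl2, 1 mM ATP and 0.2 μM [U-14C]ADO or [2-3H]ADO, incubated 15 min at 23 °C. Aliquots were spotted onto DE-81 anion-exchange disks, washed in 2 mM ammonium formate, rinsed and dried. Bound radioactivity was counted by scintillation.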

For assay [2], the system named is IMR-32. The experiment in a line: Evaluated in vitro for the inhibition of Adenosine (ADO) phosphorylation in intact IMR-32 human neuroblastoma cells. Type of assay: functional, cell-based. The essentials: as §1
The species entered for assay [3] is Rattus norvegicus. The assay can be described thus: Antihyperalgesic effect in the carrageenan induced thermal hyperalgesia model. It is filed as functional.
The species entered for assay [4] is Rattus norvegicus. The experiment in a line: Nociceptive paw flinching in rats assessed 30 min following an intraplantar injection of 5% formalin into the right hind paw. Type of assay: functional. As to conditions: 0.5 h. The essentials: (§2)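 Rats received an intraplantar injection of 5% formalin (50 μL) into the right hindpaw, and nociceptive flinching was scored 30 min afterward. Data are mean ± SEM, n = 6-8 per dose group.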

The test system of assay [5] is Rattus norvegicus. The experiment in a line: Nociceptive paw flinching in rats assessed 30 min following an intraplantar injection of 5% formalin into the right hind paw.; NA=not active uM/Kg. Type of assay: functional, organism-based. In a few lines: as §2
The subject of assay [6] is Rattus norvegicus. The assay can be described thus: Antihyperalgesic effect in the carrageenan induced thermal hyperalgesia model uM/Kg. Type of assay: functional, organism-based.
The subject of assay [7] is Rattus norvegicus. The experiment in a line: Nociceptive paw flinching in rats assessed 30 min following an intraplantar injection of 5% formalin into the right hind paw; NA=not active uM/Kg. Type of assay: functional, organism-based. The essentials:
as §2

Sequence of Adenosine kinase (Q64640 whole entry): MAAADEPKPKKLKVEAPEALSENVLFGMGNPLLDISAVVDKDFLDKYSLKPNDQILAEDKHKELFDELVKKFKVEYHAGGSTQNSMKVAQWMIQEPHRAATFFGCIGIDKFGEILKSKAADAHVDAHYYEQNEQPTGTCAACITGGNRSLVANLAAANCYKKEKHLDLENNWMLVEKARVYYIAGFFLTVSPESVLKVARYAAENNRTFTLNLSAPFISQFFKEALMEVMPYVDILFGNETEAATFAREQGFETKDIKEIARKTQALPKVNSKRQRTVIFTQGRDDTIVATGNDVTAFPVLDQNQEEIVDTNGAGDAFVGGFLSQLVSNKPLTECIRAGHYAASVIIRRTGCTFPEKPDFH

As to `Nc1ncnc(C#Cc2ccc(N3CCOCC3)nc2)c1CCc1ccccc1`, the IC50 in the assay with IMR-32 [1] is 220 nM; on Adenosine kinase, 4.5 nM.
Regarding `Nc1ncnc(C#Cc2ccc(N3CCOCC3)nc2)c1Cc1cccc(Br)c1`, the IC50 in the assay on IMR-32 [2] came out at 1000 nM; at Adenosine kinase, 22 nM.
In the case of `CN(Cc1ccccc1Cl)c1c(N)ncnc1C#Cc1ccc(N2CCOCC2)nc1`, the IC50 in the assay with IMR-32 [2] came to 100 nM; against Adenosine kinase it was 15 nM. In addition, the ED50 in the assay filed under Rattus norvegicus [3] was 3 µmol/kg; in the assay filed under Rattus norvegicus [4], 10 µmol/kg.
For `CN(Cc1ccccc1)Cc1c(N)ncnc1C#Cc1ccc(N2CCOCC2)nc1`, in the assay on Rattus norvegicus [5], the NA result is “inactive”. For the same molecule, the IC50 with IMR-32 [2] is 118 nM; against Adenosine kinase it was 2 nM. In addition, the 50% effect level in the assay listed under Rattus norvegicus [3] (ED50) was put at a dose of 5 µmol/kg.
For `CN(Cc1cccc(Cl)c1)c1c(N)ncnc1C#Cc1ccc(N2CCOCC2)nc1`, the NA result in the assay on Rattus norvegicus [5] and in the assay on Rattus norvegicus [6] was “inactive” throughout. Moreover, the IC50 came to 225 nM in the assay on IMR-32 [1] and 22 nM against Adenosine kinase.
As to `CN(Cc1ccccc1Cl)Cc1c(N)ncnc1C#Cc1ccc(N2CCOCC2)nc1`, the IC50 with IMR-32 [2] stood at 146 nM; against Adenosine kinase, 5 nM. Further, the values for the ED50 in the assay listed under Rattus norvegicus [3] and in the assay listed under Rattus norvegicus [4] were greater than 30 µmol/kg and 30 µmol/kg, respectively.
As to `Cc1ccccc1CN(C)c1c(N)ncnc1C#Cc1ccc(N2CCOCC2)nc1`, the IC50 was found to be 94 nM in the assay with IMR-32 [2] and 6 nM against Adenosine kinase. Also, the NA entry in the assay on Rattus norvegicus [6] and with Rattus norvegicus [7] was “inactive” in each case.
As for `Nc1ncnc(C#Cc2ccc(N3CCOCC3)nc2)c1CCCc1cccnc1`, the NA entry in the assay on Rattus norvegicus [5] is “inactive”. The IC50 in the assay with IMR-32 [2] was 94 nM; at Adenosine kinase, 4 nM.
In the case of `Nc1ncnc(C#Cc2ccc(N3CCOCC3)nc2)c1CN1CCc2ccccc2C1`, the IC50 in the assay with IMR-32 [2] worked out at 1000 nM; at Adenosine kinase, 40 nM.
Consider `COc1ccc(CCCc2c(N)ncnc2C#Cc2ccc(N3CCOCC3)nc2)cc1`, for which the IC50 in the assay with IMR-32 [2] amounted to 198 nM; against Adenosine kinase it was 3.5 nM. Moreover, the ED50 in the assay filed under Rattus norvegicus [3] was greater than 30 µmol/kg; in the assay filed under Rattus norvegicus [4], 20 µmol/kg.
For `Nc1ncnc(C#Cc2ccc(N3CCOCC3)nc2)c1CCCc1ccccc1`, in that order: 70 nM, 2.5 nM, greater than 30 µmol/kg and 8 µmol/kg.
For the molecule `Nc1ncnc(C#Cc2ccc(N3CCOCC3)nc2)c1CCCc1ccccc1Cl`, the IC50 with IMR-32 [1] came out at 188 nM; at Adenosine kinase, 2.5 nM.
With `CN(Cc1ccc(Cl)cc1)c1c(N)ncnc1C#Cc1ccc(N2CCOCC2)nc1`, the IC50 was 360 nM with IMR-32 [1] and 106 nM against Adenosine kinase.
Regarding `Nc1ncnc(C#Cc2ccc(N3CCOCC3)nc2)c1CCCCc1ccccc1`, the IC50 in the assay on IMR-32 [1] was greater than 1000 nM; on Adenosine kinase, 45 nM.
As to `Nc1ncnc(C#Cc2ccc(N3CCOCC3)nc2)c1Cc1ccccc1`, the IC50 stood at 700 nM with IMR-32 [2] and 40 nM at Adenosine kinase. In the assay listed under Rattus norvegicus [4], this molecule returned an ED50 of 30 µmol/kg.
Take `Nc1ncnc(C#Cc2ccc(N3CCOCC3)nc2)c1CCCc1ccc(Br)cc1`: the IC50 was determined as 565 nM in the assay with IMR-32 [1] and 2 nM against Adenosine kinase.
On to `CN(Cc1ccc2ccccc2c1)c1c(N)ncnc1C#Cc1ccc(N2CCOCC2)nc1`, for which the IC50 with IMR-32 [2] was determined as 388 nM; against Adenosine kinase, 246 nM.
Consider `CN(Cc1cccc(Br)c1)c1c(N)ncnc1C#Cc1ccc(N2CCOCC2)nc1`, for which the figures for the IC50 with IMR-32 [1] and on Adenosine kinase were 725 nM and 5 nM, respectively.
For `CN(Cc1ccccc1C(F)(F)F)c1c(N)ncnc1C#Cc1ccc(N2CCOCC2)nc1`, in that order: 276 nM and 40 nM.
`Nc1ncnc(C#Cc2ccc(N3CCOCC3)nc2)c1CCCc1ccncc1`: the NA entry in the assay with Rattus norvegicus [5] is “inactive”. Also, the figures for the IC50 in the assay on IMR-32 [2] and against Adenosine kinase were 46 nM and 4 nM, respectively. The 50% effect level in the assay listed under Rattus norvegicus [3] (ED50) was put at a dose of 46 µmol/kg.
Regarding `Nc1ncnc(C#Cc2ccc(N3CCOCC3)nc2)c1CCCc1cccc(Br)c1`, the results for the IC50 in the assay on IMR-32 [1] and at Adenosine kinase were 580 nM and 3.5 nM, respectively.
For `CN(c1cccc(Br)c1)c1c(N)ncnc1C#Cc1ccc(N2CCOCC2)nc1`, the IC50 with IMR-32 [2] came out at 280 nM; at Adenosine kinase, 28 nM.
Turning to `CN(Cc1ccccc1)c1c(N)ncnc1C#Cc1ccc(N2CCOCC2)nc1`, the results for the IC50 with IMR-32 [2] and at Adenosine kinase were 124 nM and 30 nM, respectively. The ED50 in the assay listed under Rattus norvegicus [3] and in the assay filed under Rattus norvegicus [4] was 10 µmol/kg in each case.
Consider `CN(Cc1ccc(Cl)c(Cl)c1)c1c(N)ncnc1C#Cc1ccc(N2CCOCC2)nc1`, for which the values for the IC50 in the assay on IMR-32 [1] and at Adenosine kinase were 345 nM and 200 nM, respectively.
For `CN(Cc1ccc(Br)cc1)c1c(N)ncnc1C#Cc1ccc(N2CCOCC2)nc1`, in that order: 515 nM and 90 nM.
As to `Nc1cc(C#Cc2ccc(N3CCOCC3)nc2)ncn1`, the results for the IC50 in the assay on IMR-32 [2] and against Adenosine kinase were greater than 1000 nM and 120 nM, respectively.

Values taken from ChEMBL document CHEMBL1135744, “Design, synthesis, and structure-activity relationship of 6-alkynylpyrimidines as potent adenosine kinase inhibitors” (J Med Chem, 2002).
